From PubChem
KCNQ1 block = inhibitors of human KCNQ1 channel, primary screen, cell-based, thallium flux, high-throughput. CHO-K1 KCNQ1, FluxOR thallium flux fluorescence; hits give high values. B-score at 10 µM. 1.3% of 310,000 active. Potassium voltage-gated channel subfamily KQT member 1 (Homo sapiens), P51787;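 active means compounds whose thallium flux B-score, printed positive for inhibition, exceeds three library SD while starting fluorescence stays within three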;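 further: channel opened by potassium depolarization with thallium stimulus after 20 min compound exposure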
Target sequence (P51787 whole entry, looked up): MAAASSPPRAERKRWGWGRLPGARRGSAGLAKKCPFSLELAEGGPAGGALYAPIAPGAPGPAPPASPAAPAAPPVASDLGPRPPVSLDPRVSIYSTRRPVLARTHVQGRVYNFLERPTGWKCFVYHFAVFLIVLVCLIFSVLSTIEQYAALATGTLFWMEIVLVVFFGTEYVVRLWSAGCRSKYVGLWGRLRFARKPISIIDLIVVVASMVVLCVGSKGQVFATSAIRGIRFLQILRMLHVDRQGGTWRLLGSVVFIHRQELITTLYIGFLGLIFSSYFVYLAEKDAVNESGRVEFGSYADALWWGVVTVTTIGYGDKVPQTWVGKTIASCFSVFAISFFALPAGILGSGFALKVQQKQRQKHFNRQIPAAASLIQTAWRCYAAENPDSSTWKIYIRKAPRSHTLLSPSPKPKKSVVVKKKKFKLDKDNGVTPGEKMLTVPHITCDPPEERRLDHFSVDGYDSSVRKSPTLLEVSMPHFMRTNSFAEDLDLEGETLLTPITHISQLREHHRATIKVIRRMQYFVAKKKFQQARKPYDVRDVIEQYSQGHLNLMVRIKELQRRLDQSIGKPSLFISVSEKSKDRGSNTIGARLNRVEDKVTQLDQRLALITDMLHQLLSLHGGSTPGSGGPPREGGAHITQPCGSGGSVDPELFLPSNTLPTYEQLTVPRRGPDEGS
KCNK9 block = KCNK9 potassium channel inhibitors, primary screen, HEK293 cells, thallium flux | 1.2% of 310,000 active | FluxOR thallium flux fluorescence; hits give low values | B-score at 10 µM;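 active means ratio B-score over 3 SD below the library mean, with starting fluorescence within 5 SD of its mean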;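 further: negative B-score means less thallium flux so channel inhibition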
hERG protect = hERG rescue from dofetilide block, primary screen, cell-based, CHO-hERG, FluxOR thallium flux, dofetilide IC70; activation (rescue from dofetilide block), less the hit threshold, % at 10 µM; 0.51% of 310,000 active; Voltage-gated inwardly rectifying potassium channel KCNH2 (Homo sapiens), Q12809; dofetilide IC70 present;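 active means activation above the mean of controls blocked by dofetilide plus 5 SD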;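 further: thallium influx through hERG after potassium depolarization seen as dye fluorescence rise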
KCNQ1 pot = potentiators or activators of KCNQ1 channel, primary screen, cell-based, thallium flux, high-throughput | 0.35% of 310,000 active | AID 2648, 2010 | B-score at 10 µM | Potassium voltage-gated channel subfamily KQT member 1 (Homo sapiens), P51787 | CHO-K1 KCNQ1, thallium flux FluxOR fluorescence; hits give high values;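 active means fluorescence ratio B-score, a plate-corrected score, at least three library SD, with initial intensity B-score within 5 SD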
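assay system = KCNQ1-transfected CHO-K1 cells | medium = assay buffer with matched DMSO | probe or stimulus = depolarizing K+/Tl+ stimulus, K2SO4 and Tl2SO4 each 12.5 mM in 5x stock | dosing = single dose | incubation = dye 90 min, compound 20 min, room temperature | detection = kinetic FluxOR fluorescence, 10 s baseline plus 110 s post-stimulus | evaluation = ratio B score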
KCNK3 inh = human KCNK3 channel inhibitors, primary screen, CHO cells, FluxOR thallium flux, B-score. B-score at 10 µM. Potassium channel subfamily K member 3 (Homo sapiens), O14649. AID 602410, 2012. FluxOR fluorescence; hits give low values. 0.84% of 340,000 active;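 active means B-score under library mean minus 4 SD, starting fluorescence ratio at most library mean plus 5 SD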;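 further: more negative B-score means stronger inhibition of thallium flux through KCNK3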
KCNQ1 block val = KCNQ1 potassium channel inhibitors, confirmation, cell-based, Tl flux, duplicate; inhibition, % at 10 µM; 93% of 1,600 active; KCNQ1 cell line, FluxOR thallium flux fluorescence; shares compounds with KCNQ1 block; AID 588353, 2011;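 active means primary screen active, with duplicate mean exceeding buffer control mean plus 3 SD of buffer wells, cut at about 28% in these data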;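 further: 0% = buffer control ratio and 100% = XE991 inhibitor control ratio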
CHO Tl flux = thallium flux effects in parental CHO cells, counter-screen for KCNQ1 inhibitor project, cell-based, Tl flux. 21% of 1,600 active. fluorescence ratio (Tl flux) at 10 µM. parental CHO-K1, FluxOR thallium flux fluorescence ratio; hits give low values; zero means no signal rise above baseline. shares compounds with KCNQ1 block;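 active means mean of duplicate thallium-flux fluorescence ratios in parental host cells more than 5 SD below the buffer control mean, cut at about 0.38 in these data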;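 further: ratio is peak minus minimum fluorescence divided by baseline fluorescence; actives read low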
KCNQ1 APC inh = KCNQ1 channel inhibitors, confirmation, orthogonal assay, cell-based, automated electrophysiology | shares compounds with KCNQ1 block | KCNQ1-CHO cells, automated patch clamp current | calls only at 10 µM | 20% of 490 active | AID 624120, 2012;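 active means KCNQ1 current drop exceeding 3 SD of negative control wells, seen in both duplicate runs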;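 further: steady state current during a 2 s step from -80 to +40 mV; negative values mean current inhibition and positive values mean potentiation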
KCNQ2 spec = KCNQ2 channel inhibition, selectivity assay for KCNQ1 inhibitor project, cell-based | shares compounds with KCNQ1 block | KCNQ2 cells, FluxOR thallium flux fluorescence | inhibition, % at 10 µM | 71% of 1,600 active;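 active means mean percent inhibition of the KCNQ2 thallium signal more than 5 SD above the buffer-only control wells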;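 further: KCNQ2 expressed in CHO cells; 0% = buffer control wells and 100% = XE-991 inhibitor control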
KCNQ1-KCNE1 inh = KCNQ1/KCNE1 channel inhibition, selectivity assay for KCNQ1 inhibitor project, CHO-K1 cells, thallium flux, FluxOR. shares compounds with KCNQ1 block. FluxOR thallium flux fluorescence. inhibition, % at 10 µM. 77% of 1,600 active. AID 652147, 2013;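 active means mean percent inhibition of duplicate wells above the buffer-only control mean plus 3 SD of those controls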;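 further: 0% = buffer only wells and 100% = XE-991 inhibitor control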
Active calls of the source: *; i = inactive; nt = no result given; + = active, no number. A selection: hits, their analogues and other compounds. The true share with any hit is near 3.1%.

SMILES | KCNQ1 block | KCNK9 block | hERG protect | KCNQ1 pot | KCNK3 inh | KCNQ1 block val | CHO Tl flux | KCNQ1 APC inh | KCNQ2 spec | KCNQ1-KCNE1 inh
c1ccc(-c2nc(N3CCCCC3)nc3ccccc23)cc1 | 7* | i | -12 | i | i | 118* | 0.41 | i | 113%* | 174%*
Cc1cc(C)cc(NC(=O)C2CCN(S(=O)(=O)c3ccc4c(c3)NC(=O)C(C)S4)CC2)c1 (centres undefined) | 7* | i | -11 | i | i | 116* | 0.5 | i | 98%* | 131%*
Cc1cccc(C)c1-n1nnnc1C1(Nc2ccccc2)CCCCC1 | 7* | -7.7* | -14 | i | i | 109* | 0.36* | nt | 109%* | 130%*
Cc1ccc(NC(=O)CN2CCc3cc4c(cc3C2C)OCCCO4)cc1 (centres undefined) | i | i | -12 | i | i | nt | nt | nt | nt | nt
O=C(NC(Cc1ccccc1)C(=O)O)/C(=C/c1ccc(Cl)cc1)NC(=O)c1ccco1 (centres undefined) | i | i | -8 | i | i | nt | nt | nt | nt | nt
COc1ccc(/C=C/C(=O)C(C)(C)C)cc1OC | i | i | -1 | i | i | nt | nt | nt | nt | nt
COc1cccc(F)c1C(=O)NC(=O)Nc1ccc2nc(C)oc2c1 | i | i | -8 | i | i | nt | nt | nt | nt | nt
c1coc(CNc2nc(N3CCCCC3)nc3ccccc23)c1 | 9* | i | -16 | i | i | 60* | 0.38* | nt | 72%* | 62%*
CC(Oc1ccc(F)cc1)C(=O)Nc1cc(S(=O)(=O)N2CCCCC2)ccc1N1CCN(C)CC1 (centres undefined) | nt | nt | nt | nt | i | nt | nt | nt | nt | nt
CC1CCCCC1NC(=S)Nc1ccc(SC(F)F)cc1 (centres undefined) | 7* | i | -14 | i | i | 66* | 0.54 | nt | i | 40%*
CCN(CC)S(=O)(=O)c1ccc(N2CCOCC2)c(NC(=O)c2ccccc2)c1 | i | i | -15 | i | i | nt | nt | nt | nt | nt
COc1ccc(C2CC(=O)c3cnc(N4CCN(Cc5ccccc5)CC4)nc3C2)cc1 (centres undefined) | 6* | i | -6 | i | i | 68* | 0.42 | nt | 102%* | 105%*
CCN(CC)c1nc2ccccc2n(Cc2cccc(OC)c2)c1=O | 6* | i | -6 | i | i | 109* | 0.4 | i | 99%* | 170%*
CCOc1ccc(NC(=S)NCc2ccc3c(c2)OCO3)cc1 | 6* | i | -8 | i | i | 40* | 0.43 | nt | 96%* | 38%*
CCN(CC)c1ccc(O)c(C=Nc2ccc(C)c(C)c2)c1 | 11* | i | -9 | i | i | 150* | 0.44 | i | 110%* | 166%*
Cc1csc(NC(=O)C(Cc2ccccc2)n2cccc2)n1 (centres undefined) | 13* | i | -18 | i | i | 54* | 0.45 | nt | 62%* | 86%*
